# Test results as given in ChEMBL document CHEMBL3286159, “Design, synthesis and molecular docking of amide and urea derivatives as Escherichia coli PDHc-E1 inhibitors” (Bioorg Med Chem, 2014).
# Assay: Inhibition of purified Escherichia coli PDHc-E1 using sodium pyruvate as substrate assessed as reduction of 2,6-DichloroPhenolindophenol after 3 mins by spectrophotometry
# How it was run: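 E. coli PDHc-E1 expressed as MBP fusion from pMal-C2X in E. coli TB1 (IPTG 0.5 mM, 7 h, 25 °C) and purified by MBP affinity. Mix of 50 mM K3PO4 pH 7.2, 2.0 mM pyruvate, 0.8 mM 2,6-DCPIP, 7.1 µM enzyme and inhibitor preincubated 3 min at 37 °C. ThDP (0–200 µM) added to start. DCPIP reduction read at 600 nm. Initial rates fit to Hill equation for IC50.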
row,Structure (SMILES),IC50 [µM]
1,Cc1ncc(CNC(=O)COc2ccccc2)c(N)n1,45.4
2,Cc1ncc(CNC(=O)COc2ccc(Cl)cc2Cl)c(N)n1,9.45
3,Cc1ncc(CNC(=O)COc2ccc(Cl)cc2)c(N)n1,13
4,Cc1ncc(CNC(=O)COc2ccc([N+](=O)[O-])cc2)c(N)n1,3.58
5,Cc1ccc(OCC(=O)NCc2cnc(C)nc2N)cc1,21.6
6,Cc1ncc(CNC(=O)COc2ccc(Br)cc2)c(N)n1,11.1
7,COc1ccc(OCC(=O)NCc2cnc(C)nc2N)cc1,16.8
8,Cc1ncc(CNC(=O)COc2ccccc2Br)c(N)n1,60.8
9,Cc1ncc(CNC(=O)COc2ccccc2Cl)c(N)n1,16.6
10,Cc1ncc(CNC(=O)COc2ccc(F)cc2)c(N)n1,17.4
11,Cc1ncc(CNC(=O)COc2ccc(F)cc2Cl)c(N)n1,7.6
12,Cc1ncc(CNC(=O)COc2ccc([N+](=O)[O-])cc2Cl)c(N)n1,4.9
13,Cc1ncc(CNC(=O)COc2ccc(Cl)cc2C)c(N)n1,21.9
14,Cc1ncc(CNC(=O)COc2ccc(C#N)cc2)c(N)n1,13.4
15,Cc1ncc(CNC(=O)NCOc2ccccc2)c(N)n1,12.9
16,Cc1ccc(OCNC(=O)NCc2cnc(C)nc2N)cc1,9.23
17,COc1ccc(OCNC(=O)NCc2cnc(C)nc2N)cc1,6.3
18,Cc1ncc(CNC(=O)NCOc2ccc(F)cc2)c(N)n1,10.3
19,Cc1ncc(CNC(=O)NCOc2ccc(Cl)cc2)c(N)n1,3.67
